This series concerns MS2 coat protein. Briefly: apparent Kd, MS2 coat protein; higher = weaker binding; RNA-MaP array; FMN 200 µM where present. In outline: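 Green signal from SNAP-549-labelled MS2 coat protein was normalised to red-channel RNA signal and to the median Fmax of control clusters. The protein was titrated from 0.7 or 1.5 nM, doubling to 3 µM, without and then with constant ligand, over designs transcribed by stalled E. coli RNA polymerase on Illumina sequencing-chip clusters, in 100 mM Tris-HCl pH 7.5, 80 mM KCl, 4 mM MgCl2, BSA, DTT, yeast tRNA and Tween-20. The apparent Kd is the median of filtered per-cluster binding-curve fits.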

The mark [1] stands for this setting: designed as: OFF switch for flavin mononucleotide, no ligand.
Setting [2] is: ligand present: flavin mononucleotide, designed as: OFF switch for flavin mononucleotide.
[3] abbreviates: designed as: ON switch for flavin mononucleotide, no ligand.
Where [4] appears, read: ligand present: flavin mononucleotide, designed as: ON switch for flavin mononucleotide.

A word on the apparent Kd: it is the concentration giving half-maximal binding under the conditions of the assay.

With “UUUGUGUCAGGAUAUGAGUCGUAGAACAAUAGUACUACGUCUCAGAAGGGACAUGAGGAUCACCCAUGUGCCUC”, the “apparent Kd” value runs as follows: under setting [1], 35.4 nM; under setting [2], 281 nM.

For “UUGGACGUCGUAGGAUAUGUAGGAUAUUCCUACAUGAGGAUCACCCAUGUUGACAUGGAAGAAGGAUAGAAGGACGAUGUCCAU”, the “apparent Kd” value is 624 nM under setting [3] and 81.5 nM under setting [4].

Turning to “AGGUGCACAGGAUAUACAUGAGGAUCACCCAUGUGCCAACUGUGCGCUGGUCCUUUAUGUAGAAGGGUGCGUCC”, the “apparent Kd” value under setting [1] turned out to be 22.1 nM and the “apparent Kd” value under setting [2] is 15.8 nM.

For “GCGGCUAAUGCAGGAUAUCGGCACGUGUAGUGCCGAGAAGGGCACAUGAGGAUCACCCAUGUGAUCAAUCAAUGUUAAUGCCGC”, the “apparent Kd” value under setting [1] came out at 8.86 nM and the “apparent Kd” value under setting [2] was 44.2 nM.

As to “CCACGUGCUCAGAAGGGCUUUAAACACAAAUUAGCAGGAUAUGAGGACCGGUCGUGACAUGAGGAUCACCCAUGUUUUGUCUAG”, the “apparent Kd” value reads like this: under setting [3], 38.6 nM; under setting [4], 12.2 nM.

With “AAAAUGGUCUAGGAUAUGACAAAUCUGAGCACGUCAGAAGGAGACACAUGAGGAUCACCCAUGUGGGUGCGAAA”, the “apparent Kd” value by setting is: under setting [1], 36.1 nM; under setting [2], 189 nM.

On to “UGUUCUAUGUAGAAGGCCCAUAUCUGUUCUUAGGGAGGAUAUACAUGAGGAUCACCCAUGUGUAGAGCUGGUGGACUGGUCAGC”, for which the “apparent Kd” value is, setting by setting: under setting [1], 15.4 nM; under setting [2], 35.5 nM.

With “AAGAAACAUGAGGAUCACCCAUGUAAGAUAAACACAGGAUAUGCGAAAAGAAACAAAGAAGCAGAAGGGUGAAGAA”, the “apparent Kd” value runs as follows: under setting [3], 68.2 nM; under setting [4], 19.7 nM.

In the case of “GUAGUGUAGUGAGGAUAUACGAGAUCGAUAGAUCGGCGAUCCAAUUAUACAUGAGGAUCACCCAUGUAGAAGGCACUUCACUAC”, the “apparent Kd” value under setting [1] was 10.1 nM and the “apparent Kd” value under setting [2] is 59.2 nM.

For the sequence “AAAAAACAUGAGGAUCACCCAUGUGAGGAUAUCAGUAUUCAGUCCUCGGAUUGAGUACUGAGAAGGCACAUAAA”, the “apparent Kd” value was determined as 51.5 nM under setting [1] and 94.2 nM under setting [2].

In the case of “AUUUUGUCAGGAUAUGACUAGUAGGACGAGAGUGCUACUACUUAGAAGGGACAUGAGGAUCACCCAUGUAUUCC”, the “apparent Kd” value is, setting by setting: under setting [1], 16 nM; under setting [2], 17.4 nM.

For the sequence “GCUCGAUGCGCUGAGAACAUGAGGAUCACCCAUGUAAAUGGUCAGGAUAUUUACGUGCUUUAUGUAGAGAAGGGACCAUCGAGC”, the “apparent Kd” value runs as follows: under setting [3], 110 nM; under setting [4], 27.3 nM.

“CAGCGAAAGCUGAAUCUGUAGAGAGAGGAUAUACAAGAAUAAAUCCAUACAUGAGGAUCACCCAUGUAGAAGGCUCUCUACAGU”: the “apparent Kd” value reads like this: under setting [1], 7.41 nM; under setting [2], 26.6 nM.

With “UGCGGUAGAGGAUAUACAUUGAAUUUGAUUCAUGUAAAACUACAUGAGGAUCACCCAUGUAGAAGGCUAUCGCU”, the “apparent Kd” value amounted to 17.4 nM under setting [1] and 36.1 nM under setting [2].

Turning to “GGUUAUUGCAAGGAUAUGCUAUUAUUUUAUUUUGCAGAAGGUGCAACAUGAGGAUCACCCAUGUUGGAGGGUUU”, the “apparent Kd” value turned out to be 21.5 nM under setting [1] and 41.1 nM under setting [2].

Consider “GCACGAGACUAAGGAUAUGGUGUACCUACAUGUAACAUGAGGAUCACCCAUGUGGUAAGUAUGAUUCAGAAGGUAGAGACGUGC”, for which the “apparent Kd” value is, setting by setting: under setting [3], 33.2 nM; under setting [4], 20 nM.

Consider “CGUUGACAUGAGGAUCACCCAUGUCAGAUCUGGUCAGGAUAUGGUGUGGUUUGGCUAUUGCCAGAAGGGACGUCUG”, for which the “apparent Kd” value under setting [3] amounted to 43.1 nM and the “apparent Kd” value under setting [4] was found to be 46.8 nM.

Take “GCCUCACAUGAGGAUCACCCAUGUCAGGAUAUAGGAGACGGUAGCUUUGCUGCCUUCGCUAGAAGGGACUGGCU”: the “apparent Kd” value is, setting by setting: under setting [1], 33.5 nM; under setting [2], 55.4 nM.

Regarding “AAGACGUAAGGAUAUAUUAUGGGACAAUGAAGGAAGAUAAAACAUGAGGAUCACCCAUGUAGAAGGUGCAAAGA”, the “apparent Kd” value amounted to 45.9 nM under setting [1] and 41.5 nM under setting [2].

“CGGGAGUCAGGAUAUACGAACAUGUCGCCAGAUGUCAAGGUACAUGAGGAUCACCCAUGUAGAAGGGAGGAGGG”: the “apparent Kd” value is 60.5 nM under setting [1] and 32.7 nM under setting [2].

Consider “GUCUUCCUAGGAUAUACAUGAGGAUCACCCAUGUACAGUUUCGUCAAAGGAUACUCGCGUAGAAGGAGGUGGAU”, for which the “apparent Kd” value by setting is: under setting [1], 26 nM; under setting [2], 50.7 nM.

In the case of “AACAAUUAGUAAGGAUAUACUAGCGAUUAGCUUGUAGAAGGUACAGUCUUAUGUAUAACAAAUUAACAUGAGGAUCACCCAUGU”, the “apparent Kd” value runs as follows: under setting [3], 10.4 nM; under setting [4], 7.88 nM.

For the sequence “UGUGCGUAUGUGAGGAUAUGCUGGUCCUUGGCUCGGCAGAAGGCACAUGAGGAUCACCCAUGUGGUGUCGUACG”, the “apparent Kd” value under setting [1] was found to be 75.5 nM and the “apparent Kd” value under setting [2] came out at 199 nM.

For the sequence “UGCUACGUUUCGUAGCAGUGUCAUCGAGAAGGCCCUGACAUGAGGAUCACCCAUGUUGUUACAUGGGAGGAUAUCGAUGAUACU”, the “apparent Kd” value amounted to 12.4 nM under setting [3] and 5.09 nM under setting [4].

For the sequence “AUUUUACAUGAGGAUCACCCAUGUUUUGGCGGGUCAGGAUAUAGAUCGGAUGAGUUCUGGCUAGAAGGGACAUGUA”, the “apparent Kd” value stood at 54 nM under setting [3] and 106 nM under setting [4].

Regarding “AUUAUUGACGUAGGAUAUUGUUACAUGAGGAUCACCCAUGUUAUUUGGGAACUAGGAAUAUUUUACAAGAAGGACGUUGUUAAA”, the “apparent Kd” value runs as follows: under setting [3], 74.9 nM; under setting [4], 92.1 nM.

In the case of “GGAUGACAAAGUCAUCCAAUUCGAACAUGAGGAUCACCCAUGUAGGAUAUGCUACUCAAAGAGUAGCAGAAGGACAUGUGCCUU”, the “apparent Kd” value amounted to 31.7 nM under setting [1] and 173 nM under setting [2].

Take “UUGAAGAAUUAAGGAUAUUGAUUACAUAUGUUAAACAUGAGGAUCACCCAUGUGGGUUGCGGUAUCGAGAAGGUAAAUUAAUAG”: the “apparent Kd” value reads like this: under setting [3], 115 nM; under setting [4], 107 nM.

For the sequence “UUAUUAUAUGUAGGAUAUGCAUAUUGUUGUUAUGCAGAAGGACAUGAGGAUCACCCAUGUAUAUUAUUGUUAUAUAUUAUAUAU”, the “apparent Kd” value reads like this: under setting [1], 23.4 nM; under setting [2], 36.7 nM.

With “CCAUGACAAAGUCAUGGUUAACGAACAUGAGGAUCACCCAUGUAGGAUAUGCUACUCAAAGAGUAGCAGAAGGACAUGUGCCUU”, the “apparent Kd” value was determined as 34.3 nM under setting [1] and 259 nM under setting [2].

As to “AAACUAGUAGAGGAUAUUCCAGGCAGUGUUUGAGAAGAAGGCUACACAUGAGGAUCACCCAUGUGGCCUGGUGG”, the “apparent Kd” value came to 13.6 nM under setting [1] and 17.1 nM under setting [2].

With “GGUCCACGAGGAUAUCGAUUAUAGUACAUGAGGAUCACCCAUGUUGUCCAGGUUUCGUUUCGAGAAGGCGUGGGUU”, the “apparent Kd” value is, setting by setting: under setting [1], 88.4 nM; under setting [2], 52.6 nM.

With “GAUACACAUGAGGAUCACCCAUGUGAGGAUAUGCGUACGUUGUCCGUAGGCGACGUGCGCAGAAGGCGCUUGGU”, the “apparent Kd” value reads like this: under setting [1], 72.2 nM; under setting [2], 75 nM.

On to “AAUUAGGUCACAGGAUAUACAACAUCCAUUGCUGUAGAAGGGUGUCACAAUCAUAUCUGACAUGAGGAUCACCCAUGUUUCCAC”, for which the “apparent Kd” value under setting [3] was 85.8 nM and the “apparent Kd” value under setting [4] amounted to 33.3 nM.

As for “GCGUUGAACGAGAAGGCCAAUACAUGAGGAUCACCCAUGUUGUGAUGUUUUGGAGGAUAUCGAUCGUCGUCUCAUGAGCAACGC”, the “apparent Kd” value is, setting by setting: under setting [1], 7.47 nM; under setting [2], 10.2 nM.

As for “AAAUUUAACGAAGGAUAUACAAACAUGAGGAUCACCCAUGUGUGUUUCGUGUUACUGAAAUUCGGGUAGAAGGUCGUAUACAUA”, the “apparent Kd” value came out at 23.4 nM under setting [1] and 18.1 nM under setting [2].

As for “AUCAGCUCGACAGGAUAUACGUCACUGCGUCAGCAGUGUGGUAAGAUCACAUGAGGAUCACCCAUGUAGAAGGGACGAGCUGAU”, the “apparent Kd” value by setting is: under setting [1], 12.1 nM; under setting [2], 56.2 nM.

Turning to “UUUUUUUUAGUAAGGAUAUGAUGCAGGAAACUGCGUCAGAAGGUACAUGAGGAUCACCCAUGUUAAUUUUGUUU”, the “apparent Kd” value came out at 18.8 nM under setting [1] and 20.4 nM under setting [2].

For the sequence “GCUCUAUGCUAGAAGGCGUGAAACAUGAGGAUCACCCAUGUCAAAGACGUGAGGAUAUAGCAUAGAGCAAAAGUGCGAAAGCAC”, the “apparent Kd” value under setting [3] is 5.49 nM and the “apparent Kd” value under setting [4] turned out to be 5.29 nM.

For “AACAAACGCCUAGGAUAUCAUACUCGAGCGGUCUGAGAAGGAGGCAAGCUUGGGUCCUCAGCACAUGAGGAUCACCCAUGUAAG”, the “apparent Kd” value by setting is: under setting [1], 303 nM; under setting [2], 57.2 nM.

Take “CCUCCCUGAGGAUAUCCACCCUCAUACAUGAGGAUCACCCAUGUUCAACCCUGGGUUCCCGGAGAAGGCAGCCUCC”: the “apparent Kd” value runs as follows: under setting [1], 706 nM; under setting [2], 650 nM.

“UAUUAGUGAGGAUAUGAGUCGUAGAACAAUAGUACUACGUCUCAGAAGGUACAUGAGGAUCACCCAUGUUCCUC”: the “apparent Kd” value under setting [1] was found to be 19 nM and the “apparent Kd” value under setting [2] is 22.8 nM.

On to “AUCAUGUAAGGAUAUCUUACAUGUGACUUCGGUCACUGUCAAGAGAAGGUACAUGAGGAUCACCCAUGUAUGAC”, for which the “apparent Kd” value is, setting by setting: under setting [1], 14.7 nM; under setting [2], 19 nM.

As for “AGGUGUAGAGGAUAUCUCUUCUCUCACAUGAGGAUCACCCAUGUUCUAAAGUCCAAGGAGAGAGAAGGCUACACCA”, the “apparent Kd” value is, setting by setting: under setting [1], 19.8 nM; under setting [2], 15.6 nM.

With “CUUUUGUGAGGAUAUUAGUAGUAAAAAAAUAAAAUUACUACUGAGAAGGCACAUGAGGAUCACCCAUGUUCCUC”, the “apparent Kd” value runs as follows: under setting [1], 31.4 nM; under setting [2], 213 nM.

“AUCCGGCGUGUAGGAUAUGGAAAAGAAAAGGAUCCAGAAGGACAUGAGGAUCACCCAUGUACAUGUAAACAGUCAUCACCGGAA”: the “apparent Kd” value by setting is: under setting [1], 36.2 nM; under setting [2], 58.9 nM.

In the case of “GGGUCCAUCGGAGGAUAUCAUGUAAAUACAUGAGGAUCACCCAUGUCGAUGGAGACAUCGGAGAUUGAGAAGGCCGAUGUACCG”, the “apparent Kd” value is, setting by setting: under setting [3], 209 nM; under setting [4], 10.5 nM.

For the sequence “UUAUAAAGUGUGAGGAUAUGCUGGUCGAUAGAUCAGCAGAAGGCACAUGAGGAUCACCCAUGUAAUAUAUUUUA”, the “apparent Kd” value by setting is: under setting [1], 52.1 nM; under setting [2], 222 nM.

These data come from the EternaBench riboswitch data.
